Measurements from different studies.
Protocols differ between the studies behind these lines.
SIRT6: NAD-dependent protein deacylase sirtuin-6 (SIRT6, Homo sapiens, UniProt Q8N6T7)
Plasmepsin II: Plasmepsin II (Plasmodium falciparum, UniProt P46925)

CN(Cc1ccc(NC(=O)C2=Cc3cc(-c4ccc(OCCCF)cc4)ccc3CCC2)cc1)C1CCOCC1  inhibition (C-C chemokine receptor type 2 (CCR2, Homo sapiens, UniProt P41597); ligand displacement, radioligand; 1 µM, cell membranes): 48%
Ic1cccc2cnccc12  inhibition (Protein mono-ADP-ribosyltransferase PARP14 (PARP14, Homo sapiens, UniProt Q460N5); enzyme activity, inhibitor; 10 µM): 7%
CCN(CC)CCNC(=O)C1CCN(c2ccc3nnc(-c4cccc(C)c4)n3n2)CC1  inhibition (Sodium channel protein type 5 subunit alpha (SCN5A, Homo sapiens, UniProt Q14524); ion current, inhibitor, patch clamp; CHO; 10 µM): 9.9%
COc1cccc(Sc2ccc(CONC(=O)c3ccc(C(N)=O)cc3)cc2C(F)(F)F)c1  inhibition (SIRT6; enzyme activity, inhibitor, fluorescence; 100 µM): 100%
O=C(Nc1ccc(S(=O)(=O)N2CCC(Cl)CC2)cc1)c1ccc([N+](=O)[O-])o1  inhibition (Platelet-activating factor receptor (PTAFR, Homo sapiens, UniProt P25105); ligand displacement, radioligand; 10 µM): 39%
C/C(=C\C(=O)OCCCCCCCCC(=O)O)C[C@@H]1OC[C@H](C[C@@H]2O[C@H]2[C@@H](C)[C@H](C)O)[C@@H](O)[C@H]1O  inhibition (C-C chemokine receptor type 5 (CCR5, Homo sapiens, UniProt P51681); calcium signal, antagonist; U87/CD4/CCR5; 100 µM): 96%
NC(=O)c1ccc(C(=O)NOCc2ccccc2Cl)cc1  inhibition (SIRT6; enzyme activity, inhibitor, fluorescence; 100 µM): 78.2%
CN1CC(Oc2cnc(C#N)cc2-c2ccn3nc(NC(=O)C4CC4)cc3c2)C1  inhibition ([Pyruvate dehydrogenase (acetyl-transferring)] kinase isozyme 4, mitochondrial (PDK4, Homo sapiens, UniProt Q16654); enzyme activity, inhibitor; 1 µM): 2%
NC(=O)c1ccc(C(=O)NOCc2ccc(Sc3ccccc3Cl)c(C(F)(F)F)c2)cc1  inhibition (SIRT6; enzyme activity, inhibitor, fluorescence; 100 µM): 99.1%
O=C(NCCNC(=O)c1n[nH]c(=O)c2ccccc12)c1cccc(CN2C(=O)CNC2=O)c1  inhibition (Poly [ADP-ribose] polymerase 2 (PARP2, Homo sapiens, UniProt Q9UGN5); enzyme activity, inhibitor; 0.5 µM): ~50%
O=[N+]([O-])c1ccc(N2CCC(NCCC(O)c3csc4ccc(F)cc34)CC2)c(C(F)(F)F)c1 (stereo not shown)  inhibition (Plasmepsin II; enzyme activity, inhibitor; 5 µM): 0%
COc1ccccc1CONC(=O)c1ccc(C(N)=O)cc1  inhibition (SIRT6; enzyme activity, inhibitor, fluorescence; 100 µM): 60.5%
O=C(c1ccc(F)cc1)N(Cc1ccccc1)C1CCCCC1  inhibition (Alpha-1A adrenergic receptor (Adra1a, Rattus norvegicus, UniProt P43140); cell-free assay; 10 µM): -1%
CCN(Cc1ccccc1C(F)(F)F)C(=O)C1CCN(S(=O)(=O)c2ccc3[nH]ncc3c2)CC1  inhibition (Voltage-dependent N-type calcium channel subunit alpha-1B (Cacna1b, Rattus norvegicus, UniProt Q02294); ligand displacement, radioligand; 10 µM): 2%
CCCCCCCCCCCCNC(=S)NCCCC[C@H](NS(C)(=O)=O)C(=O)N[C@@H](C)C(=O)N[C@@H](CCCNC(=N)N)C(N)=O  inhibition (SIRT6; enzyme activity, inhibitor; 10 µM): 30%
NC(=O)c1ccc(C(=O)NOCc2ccc(Oc3ccccc3)cc2)cc1  inhibition (SIRT6; enzyme activity, inhibitor, fluorescence; 100 µM): 89.1%
OC(CCN1CCN(c2ccc(C(F)(F)F)cc2)CC1)c1csc2ccc(F)cc12 (stereo not shown)  inhibition (Plasmepsin II; enzyme activity, inhibitor; 5 µM): 0%
CC/C(=N\NC(=O)NCc1cccc(O)c1)c1ccc(O)c(C)c1O  inhibition (ALK tyrosine kinase receptor (ALK, Homo sapiens, UniProt Q9UM73, G1269A); enzyme activity, inhibitor; 0.1 µM): 0.4%
NC(=O)c1ccc(C(=O)NOCc2ccc3sc4ccccc4c3c2)cc1  inhibition (SIRT6; enzyme activity, inhibitor, fluorescence; 100 µM): 96.2%
